The values below come from ChEMBL document CHEMBL1125136, “Quinolone antibacterial agents substituted at the 7-position with spiroamines. Synthesis and structure-activity relationships” (1990).

Assay [1] has as its system Staphylococcus aureus. Briefly: Evaluated for minimum inhibitory concentration against […] bacteria Staphylococcus aureus UC-76. It is filed as functional. A digest of the protocol: (§1)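 Broth microdilution MIC by standard technique. Values come from duplicate experiments and are stated as accurate to ±50%.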
Assay [2] deals with Escherichia coli. Briefly: Evaluated for minimum inhibitory concentration against gram-negative bacteria Escherichia coli Vogel. The format is functional. A digest of the protocol: as §1
Assay [3] deals with Escherichia coli. Briefly: Evaluated for minimum concentration needed to produce linear DNA at an intensity relative to oxolinic acid at 10 mg/mL. by gyrase mediated cleavage of DNA in Escherichia coli 560. The format is functional. The note with it: read-out: MIC.
Assay [4] is described as follows: Evaluated for minimum inhibitory concentration against […] bacteria […] SV-1. The format is functional. A digest of the protocol:
as §1

Another assay has as its system Pseudomonas aeruginosa. In words: Evaluated for minimum inhibitory concentration against gram-negative bacteria Pseudomonas aeruginosa UI-18. The format is functional. The essentials: as §1
The subject of another assay is Klebsiella pneumoniae. In words: Evaluated for minimum inhibitory concentration against gram-negative bacteria Klebsiella pneumoniae MGH-2. The format is functional. The essentials: as §1
Assay [5] has as its system Staphylococcus aureus. Briefly: Evaluated for minimum inhibitory concentration against […] bacteria Staphylococcus aureus H228. The format is functional. The essentials: as §1
A further assay has as its system Streptococcus pyogenes. In words: Evaluated for minimum inhibitory concentration against gram-positive bacteria Streptococcus pyogenes C203.
A further assay concerns Pseudomonas. In words: Evaluated for minimum inhibitory concentration against gram-negative bacteria Pseudomonas rettgeri H1771. It is filed as functional. A digest of the protocol: as §1
A further assay relates to Enterobacter cloacae. In words: Evaluated for minimum inhibitory concentration against gram-negative bacteria Enterobacter cloacae HA 2646. The format is functional.
For another assay, the system named is Enterococcus faecalis. Briefly: Evaluated for minimum inhibitory concentration against gram-positive bacteria Staphylococcus faecalis MGH-2.
Assay [6] relates to Escherichia coli. In words: In vivo protective dose for mouse protection assay in Escherichia coli Vogel after peroral administration. It is filed as functional. The note with it: po, read-out: PD50. The essentials:
(§2)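 Female Charles River CD-1 mice were given an acute, lethal, systemic infection. A single dose of compound was given at the time of challenge, by the route stated in the line, with 16 animals per dose level. The read-out is the median protective dose (PD50, mg/kg). Per the footnote, values come from 16 animals per test, with a mean variation of ±34%.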

Assay [7] relates to Escherichia coli. In words: In vivo protective dose was determined in mouse protection assay in Escherichia coli Vogel after subcutaneous administration. It is filed as functional. The following applies: sc, read-out: PD50. A digest of the protocol:
as §2

The structures appear in SMILES notation. In brackets after ≈: the same amount, converted by molar mass.

Broadly, the MIC is the lowest concentration that inhibits growth of the organism. Lower therefore signals greater potency. For the compound `CCn1cc(C(=O)O)c(=O)c2cc(F)c(N3CCC4(CCN(C)C4)C3)cc21` (stereo unspecified), the MIC against Staphylococcus aureus [1] came to 0.1 µg/mL (≈ 0.268 µM); against Escherichia coli [2], 0.2 µg/mL (≈ 0.536 µM); in assay [4], 0.4 µg/mL (≈ 1.07 µM); with Pseudomonas aeruginosa, 3.1 µg/mL (≈ 8.3 µM); with Klebsiella pneumoniae it was 0.8 µg/mL (≈ 2.14 µM); in the assay with Staphylococcus aureus [5], 0.8 µg/mL (≈ 2.14 µM). Further, the MIC against Streptococcus pyogenes turned out to be 0.4 µg/mL (≈ 1.07 µM); in the assay with Pseudomonas, 3.1 µg/mL (≈ 8.3 µM); with Enterobacter cloacae it was 0.2 µg/mL (≈ 0.536 µM); in the assay with Enterococcus faecalis, 0.4 µg/mL (≈ 1.07 µM). In addition, the minimum concentration for gyrase-mediated DNA cleavage in the assay on Escherichia coli [3] came to 5 µg/mL.
On to `O=C(O)c1cn(C2CC2)c2c(F)c(N3CCC4(CCNC4)C3)c(F)cc2c1=O` (stereo unspecified), for which the minimum inhibitory concentration (MIC) against Staphylococcus aureus [1] was determined as 0.025 µg/mL (≈ 0.0642 µM); against Escherichia coli [2], 0.2 µg/mL (≈ 0.514 µM); in assay [4] it was 0.1 µg/mL (≈ 0.257 µM); in the assay on Pseudomonas aeruginosa, 1.6 µg/mL (≈ 4.11 µM); against Klebsiella pneumoniae, 0.4 µg/mL (≈ 1.03 µM); with Staphylococcus aureus [5], 0.2 µg/mL (≈ 0.514 µM). For the same compound, the MIC with Streptococcus pyogenes came out at 0.025 µg/mL (≈ 0.0642 µM); against Pseudomonas, 0.8 µg/mL (≈ 2.05 µM); against Enterobacter cloacae it was 0.2 µg/mL (≈ 0.514 µM); with Enterococcus faecalis it was 0.4 µg/mL (≈ 1.03 µM). Moreover, in the assay on Escherichia coli [3], the minimum concentration for gyrase-mediated DNA cleavage came to 0.1 µg/mL. For the same compound, the ED50 in the assay with Escherichia coli [6] is over 100 mg/kg; in the assay with Escherichia coli [7], 7 mg/kg.
In the case of `CCn1cc(C(=O)O)c(=O)c2cc(F)c(N3CCCC4(CCCNC4)C3)nc21` (stereo unspecified), the MIC in the assay on Staphylococcus aureus [1] is 3.1 µg/mL (≈ 7.98 µM); against Escherichia coli [2] it was 12.5 µg/mL (≈ 32.2 µM); in assay [4], 12.5 µg/mL (≈ 32.2 µM); in the assay on Pseudomonas aeruginosa it was 50 µg/mL (≈ 129 µM); against Klebsiella pneumoniae, 25 µg/mL (≈ 64.4 µM); in the assay on Staphylococcus aureus [5] it was 6.3 µg/mL (≈ 16.2 µM). In addition, the MIC worked out at 50 µg/mL (≈ 129 µM) with Streptococcus pyogenes, 100 µg/mL (≈ 257 µM) with Pseudomonas, 25 µg/mL (≈ 64.4 µM) with Enterobacter cloacae and 12.5 µg/mL (≈ 32.2 µM) with Enterococcus faecalis. Also, the minimum concentration for gyrase-mediated DNA cleavage in the assay on Escherichia coli [3] is 50 µg/mL.
Turning to `O=C(O)c1cn(C2CC2)c2c(F)c(N3CCC4(CCCN4)C3)c(F)cc2c1=O` (stereo unspecified), the MIC with Staphylococcus aureus [1] is 0.4 µg/mL (≈ 1.03 µM); against Escherichia coli [2] it was 0.025 µg/mL (≈ 0.0642 µM); in assay [4] it was 0.4 µg/mL (≈ 1.03 µM); against Pseudomonas aeruginosa, 0.2 µg/mL (≈ 0.514 µM); with Klebsiella pneumoniae it was 0.1 µg/mL (≈ 0.257 µM); against Staphylococcus aureus [5], 0.05 µg/mL (≈ 0.128 µM). For the same compound, the minimum inhibitory concentration (MIC) against Streptococcus pyogenes amounted to 0.4 µg/mL (≈ 1.03 µM); in the assay on Pseudomonas, 0.8 µg/mL (≈ 2.05 µM); in the assay on Enterobacter cloacae, 0.025 µg/mL (≈ 0.0642 µM); with Enterococcus faecalis, 0.4 µg/mL (≈ 1.03 µM). Moreover, the minimum concentration for gyrase-mediated DNA cleavage in the assay with Escherichia coli [3] was 0.5 µg/mL. The ED50 turned out to be 4 mg/kg in the assay on Escherichia coli [6] and 1 mg/kg in the assay on Escherichia coli [7].
For `O=C(O)c1cn(C2CC2)c2cc(N3CCNCC3)c(F)cc2c1=O` [CIPROFLOXACIN], the MIC in the assay with Staphylococcus aureus [1] worked out at 0.1 µg/mL (≈ 0.302 µM); against Escherichia coli [2] it was 0.025 µg/mL (≈ 0.0754 µM); in [4] it was 0.4 µg/mL (≈ 1.21 µM); with Pseudomonas aeruginosa, 0.1 µg/mL (≈ 0.302 µM); in the assay on Klebsiella pneumoniae it was 0.025 µg/mL (≈ 0.0754 µM); in the assay on Staphylococcus aureus [5] it was 1.6 µg/mL (≈ 4.83 µM). The values for the MIC against Streptococcus pyogenes, against Pseudomonas and against Enterococcus faecalis were 0.2 µg/mL (≈ 0.604 µM), 0.025 µg/mL (≈ 0.0754 µM) and 0.4 µg/mL (≈ 1.21 µM), respectively.
For `CCNCC1CCN(c2c(F)cc3c(=O)c(C(=O)O)cn(CC)c3c2F)C1` (stereo unspecified) [MERAFLOXACIN], the MIC is 0.05 µg/mL (≈ 0.132 µM) against Staphylococcus aureus [1]; 0.1 µg/mL (≈ 0.264 µM) with Escherichia coli [2]; 0.1 µg/mL (≈ 0.264 µM) in assay [4]; 1.6 µg/mL (≈ 4.22 µM) with Pseudomonas aeruginosa; 0.2 µg/mL (≈ 0.527 µM) against Klebsiella pneumoniae; 0.1 µg/mL (≈ 0.264 µM) against Staphylococcus aureus [5]. Further, the MIC in the assay with Streptococcus pyogenes was found to be 0.1 µg/mL (≈ 0.264 µM); in the assay with Pseudomonas, 0.4 µg/mL (≈ 1.05 µM); in the assay with Enterobacter cloacae, 0.2 µg/mL (≈ 0.527 µM); in the assay on Enterococcus faecalis, 0.1 µg/mL (≈ 0.264 µM). The minimum concentration for gyrase-mediated DNA cleavage with Escherichia coli [3] was determined as 2.5 µg/mL.
As to `CCn1cc(C(=O)O)c(=O)c2cc(F)c(N3CCNCC3)cc21` [NORFLOXACIN], the MIC amounted to 0.4 µg/mL (≈ 1.25 µM) against Staphylococcus aureus [1]; 0.1 µg/mL (≈ 0.313 µM) against Escherichia coli [2]; 3.1 µg/mL (≈ 9.71 µM) in assay [4]; 0.8 µg/mL (≈ 2.51 µM) in the assay on Pseudomonas aeruginosa; 0.2 µg/mL (≈ 0.626 µM) with Klebsiella pneumoniae; 3.1 µg/mL (≈ 9.71 µM) against Staphylococcus aureus [5]. For the same compound, the MIC in the assay on Streptococcus pyogenes was determined as 3.1 µg/mL (≈ 9.71 µM); in the assay with Pseudomonas it was 0.2 µg/mL (≈ 0.626 µM); against Enterobacter cloacae, 0.1 µg/mL (≈ 0.313 µM); in the assay with Enterococcus faecalis, 3.1 µg/mL (≈ 9.71 µM). Also, the minimum concentration for gyrase-mediated DNA cleavage with Escherichia coli [3] stood at 5.2 µg/mL.
Consider `CC1COc2c(N3CCN(C)CC3)c(F)cc3c(=O)c(C(=O)O)cn1c23` (stereo unspecified) [OFLOXACIN], for which the MIC was found to be 0.4 µg/mL (≈ 1.11 µM) with Staphylococcus aureus [1]; 0.2 µg/mL (≈ 0.553 µM) in the assay on Escherichia coli [2]; 0.4 µg/mL (≈ 1.11 µM) in assay [4]; 1.6 µg/mL (≈ 4.43 µM) in the assay on Pseudomonas aeruginosa; 0.2 µg/mL (≈ 0.553 µM) in the assay with Klebsiella pneumoniae; 3.1 µg/mL (≈ 8.58 µM) against Staphylococcus aureus [5]. Also, the MIC with Streptococcus pyogenes amounted to 3.1 µg/mL (≈ 8.58 µM); against Pseudomonas it was 0.4 µg/mL (≈ 1.11 µM); in the assay with Enterobacter cloacae it was 0.1 µg/mL (≈ 0.277 µM); with Enterococcus faecalis, 6.3 µg/mL (≈ 17.4 µM). In the assay on Escherichia coli [3], the minimum concentration for gyrase-mediated DNA cleavage worked out at 6.2 µg/mL.
On to `CCNCC1CCN(c2c(F)cc3c(=O)c(C(=O)O)cn(C4CC4)c3c2F)C1` (stereo unspecified) [PD-117558], for which the MIC against Staphylococcus aureus [1] turned out to be 0.006 µg/mL (≈ 0.0153 µM); against Escherichia coli [2], 0.05 µg/mL (≈ 0.128 µM); in assay [4] it was 0.025 µg/mL (≈ 0.0639 µM); against Pseudomonas aeruginosa it was 0.4 µg/mL (≈ 1.02 µM); against Klebsiella pneumoniae, 0.1 µg/mL (≈ 0.255 µM); against Staphylococcus aureus [5], 0.025 µg/mL (≈ 0.0639 µM). In addition, the MIC is 0.025 µg/mL (≈ 0.0639 µM) against Streptococcus pyogenes, 0.2 µg/mL (≈ 0.511 µM) in the assay with Pseudomonas, 0.1 µg/mL (≈ 0.255 µM) with Enterobacter cloacae and 0.025 µg/mL (≈ 0.0639 µM) with Enterococcus faecalis. Moreover, the minimum concentration for gyrase-mediated DNA cleavage in the assay on Escherichia coli [3] was 0.25 µg/mL.
